Reference: PMC4712096 (The FEBS journal, 2015)
Peptide text beside a SMILES is read from it.

B1: A3G226-240 (peptide)
peptide: RMHNDTWVLLNQRRG
B2: A3G211-225 (peptide)
peptide: WVRGRHETYLCYEVE
B3: A3F305-311 (peptide)
peptide: RLYYFWD
B4: A3F304-312 (peptide)
peptide: ARLYYFWDT
B5: Vif107-115 (peptide)
peptide: IHLYYFDCF

Key:
H9 cells = assay: Alkaline comet assay in H9 cells; assay type: cell-based; conditions: no radiation; Tail DNA % and Olive Tail Moment
Outline: (§1)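 Alkaline comet assay. One day after culturing, cells were pre-treated or not with peptides for 2 h, then γ-irradiated (4 Gy) or mock-irradiated. Cells were embedded in low-melting agarose. Lysis was 2 h in ice-cold 2.5 M NaCl, 100 mM EDTA, 10 mM Tris pH 10, 1% Triton X-100 and 10% DMSO. DNA was unwound 20 min at 4°C in NaOH/EDTA pH 13 and electrophoresed 45 V, 20 min. Slides were neutralised and stained with ethidium bromide. Tail DNA % and Olive tail moment were scored from random fields.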

SupT1 cells = assay: Alkaline comet assay in SupT1 cells; assay type: cell-based; conditions: no radiation; Tail DNA % and Olive Tail Moment
Outline: as §1

A3G = A3G (Homo sapiens, UniProt Q9HC16); assay: Inhibition of deamination activity of purified A3G; assay type: biochemical
A3G, sequence (Q9HC16 whole entry): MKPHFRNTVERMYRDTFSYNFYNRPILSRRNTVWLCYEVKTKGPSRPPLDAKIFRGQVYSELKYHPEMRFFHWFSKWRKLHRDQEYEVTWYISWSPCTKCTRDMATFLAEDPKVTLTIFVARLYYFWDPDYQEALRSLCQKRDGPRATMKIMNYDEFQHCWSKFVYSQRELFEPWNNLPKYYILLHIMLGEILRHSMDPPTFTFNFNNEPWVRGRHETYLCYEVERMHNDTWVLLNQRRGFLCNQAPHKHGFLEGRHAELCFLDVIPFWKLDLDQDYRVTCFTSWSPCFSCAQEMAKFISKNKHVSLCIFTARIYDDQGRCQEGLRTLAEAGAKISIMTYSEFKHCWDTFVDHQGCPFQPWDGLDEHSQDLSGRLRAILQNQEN

[1] = target: APOBEC3G (A3G), wild type, C-terminal His6 tag (human) (UniProt Q9HC16)
APOBEC3G (A3G), wild type, C-terminal His6 tag (human), sequence (Q9HC16 whole entry): as above

[2] = target: APOBEC3G (A3G), wild type, C-terminal His6 tag (human, UniProt Q9HC16 1-384); assay: cell-based or functional assay
APOBEC3G (A3G), wild type, C-terminal His6 tag, sequence (Q9HC16 whole entry): as above

Row | Molecule | IC50 (A3G) [µM] | IC50 of inhibition of ssDNA deamination by purified A3G [1] [µM] | further results
1 | CC(C)C[C@H](NC(=O)[C@H](CCCNC(=N)N)NC(=O)[C@H](C)N)C(=O)N[C@@H](Cc1ccc(O)cc1)C(=O)N[C@@H](Cc1ccc(O)cc1)C(=O)N[C@@H](Cc1ccccc1)C(=O)N[C@@H](Cc1c[nH]c2ccccc12)C(=O)N[C@@H](CC(=O)O)C(=O)N[C@H](C(=O)O)[C@@H](C)O [Peptide A3F304-312] (H-ARLYYFWDT-OH) | 8 | – | DNA damage in non-irradiated H9 cells (comet assay) (H9 cells): did not induce breaks; DNA damage in non-irradiated SupT1 cells (comet assay) (SupT1 cells): did not induce breaks
2 | CC(C)C[C@H](NC(=O)[C@@H](N)CCCNC(=N)N)C(=O)N[C@@H](Cc1ccc(O)cc1)C(=O)N[C@@H](Cc1ccc(O)cc1)C(=O)N[C@@H](Cc1ccccc1)C(=O)N[C@@H](Cc1c[nH]c2ccccc12)C(=O)N[C@@H](CC(=O)O)C(=O)O [Peptide A3F305-311] (H-RLYYFWD-OH) | 1 | – | DNA damage in non-irradiated H9 cells (comet assay) (H9 cells): did not induce breaks; DNA damage in non-irradiated SupT1 cells (comet assay) (SupT1 cells): did not induce breaks
3 | CC(C)C[C@H](NC(=O)[C@H](Cc1ccc(O)cc1)NC(=O)[C@@H](NC(=O)[C@H](CCC(=O)O)NC(=O)[C@H](Cc1cnc[nH]1)NC(=O)[C@H](CCCNC(=N)N)NC(=O)CNC(=O)[C@H](CCCNC(=N)N)NC(=O)[C@@H](NC(=O)[C@@H](N)Cc1c[nH]c2ccccc12)C(C)C)[C@@H](C)O)C(=O)N[C@@H](CS)C(=O)N[C@@H](Cc1ccc(O)cc1)C(=O)N[C@@H](CCC(=O)O)C(=O)N[C@H](C(=O)N[C@@H](CCC(=O)O)C(=O)O)C(C)C [Peptide A3G211-225] (H-WVRGRHETYLCYEVE-OH) | 10 | – | –
4 | CSCC[C@H](NC(=O)[C@@H](N)CCCNC(=N)N)C(=O)N[C@@H](Cc1c[nH]cn1)C(=O)N[C@@H](CC(N)=O)C(=O)N[C@@H](CC(=O)O)C(=O)N[C@H](C(=O)N[C@@H](Cc1c[nH]c2ccccc12)C(=O)N[C@H](C(=O)N[C@@H](CC(C)C)C(=O)N[C@@H](CC(C)C)C(=O)N[C@@H](CC(N)=O)C(=O)N[C@@H](CCC(N)=O)C(=O)N[C@@H](CCCNC(=N)N)C(=O)N[C@@H](CCCNC(=N)N)C(=O)NCC(=O)O)C(C)C)[C@@H](C)O [Peptide A3G226-240] (H-RMHNDTWVLLNQRRG-OH) | 60 | – | –
5 | CSCC[C@H](NC(=O)[C@H](Cc1c[nH]cn1)NC(=O)[C@H](Cc1c[nH]cn1)NC(=O)[C@H](CCCCN)NC(=O)[C@@H](N)C(C)C)C(=O)N[C@@H](Cc1ccc(O)cc1)C(=O)N[C@H](C(=O)N[C@@H](CO)C(=O)NCC(=O)N[C@@H](CCCCN)C(=O)N[C@@H](C)C(=O)N[C@@H](CCCNC(=N)N)C(=O)O)C(C)C [Vif25-36] | 50 | – | –
6 | CSCC[C@H](NC(=O)[C@H](Cc1c[nH]cn1)NC(=O)[C@H](Cc1c[nH]cn1)NC(=O)[C@H](CCCCN)NC(=O)[C@@H](N)C(C)C)C(=O)N[C@@H](Cc1ccc(O)cc1)C(=O)N[C@H](C(=O)N[C@@H](CO)C(=O)NCC(=O)N[C@@H](CCCCN)C(=O)N[C@@H](C)C(=O)N[C@@H](CCCNC(=N)N)C(=O)NCC(=O)N[C@@H](Cc1c[nH]c2ccccc12)C(=O)N[C@@H](Cc1ccccc1)C(=O)O)C(C)C [Vif25-39] | 0.6 | – | DNA damage in non-irradiated H9 cells (comet assay) (H9 cells): did not induce any damage; DNA damage in non-irradiated SupT1 cells (comet assay) (SupT1 cells): did not induce any damage
7 | CC[C@H](C)[C@H](N)C(=O)N[C@@H](Cc1c[nH]cn1)C(=O)N[C@@H](CC(C)C)C(=O)N[C@@H](Cc1ccc(O)cc1)C(=O)N[C@@H](Cc1ccc(O)cc1)C(=O)N[C@@H](Cc1ccccc1)C(=O)N[C@@H](CC(=O)O)C(=O)N[C@@H](CS)C(=O)N[C@@H](Cc1ccccc1)C(=O)O [Vif107-115] (H-IHLYYFDCF-OH) | – | – | DNA damage in non-irradiated H9 cells (comet assay) (H9 cells): did not induce any damage; DNA damage in non-irradiated SupT1 cells (comet assay) (SupT1 cells): did not induce any damage; Ki (A3G): ~1710 nM
8 | CSCC[C@H](NC(=O)[C@H](Cc1c[nH]cn1)NC(=O)[C@H](Cc1c[nH]cn1)NC(=O)[C@H](C)NC(=O)[C@@H](N)C(C)C)C(=O)N[C@@H](Cc1ccc(O)cc1)C(=O)N[C@H](C(=O)N[C@@H](CO)C(=O)NCC(=O)N[C@@H](CCCCN)C(=O)N[C@@H](C)C(=O)N[C@@H](CCCNC(=N)N)C(=O)NCC(=O)N[C@@H](Cc1c[nH]c2ccccc12)C(=O)N[C@@H](Cc1ccccc1)C(=O)O)C(C)C [Vif 25-39 (26A)] | 8 | – | –
9 | CSCC[C@H](NC(=O)[C@H](C)NC(=O)[C@H](C)NC(=O)[C@H](C)NC(=O)[C@@H](N)C(C)C)C(=O)N[C@@H](Cc1ccc(O)cc1)C(=O)N[C@H](C(=O)N[C@@H](CO)C(=O)NCC(=O)N[C@@H](CCCCN)C(=O)N[C@@H](C)C(=O)N[C@@H](CCCNC(=N)N)C(=O)NCC(=O)N[C@@H](Cc1c[nH]c2ccccc12)C(=O)N[C@@H](Cc1ccccc1)C(=O)O)C(C)C [Vif 25-39 (26AAA28)] (H-VAAAMYVSGKARGWF-OH) | 10 | – | –
10 | CSCC[C@H](NC(=O)[C@H](C)NC(=O)[C@H](C)NC(=O)[C@H](CCCCN)NC(=O)[C@@H](N)C(C)C)C(=O)N[C@@H](Cc1ccc(O)cc1)C(=O)N[C@H](C(=O)N[C@@H](CO)C(=O)NCC(=O)N[C@@H](CCCCN)C(=O)N[C@@H](C)C(=O)N[C@@H](CCCNC(=N)N)C(=O)NCC(=O)N[C@@H](Cc1c[nH]c2ccccc12)C(=O)N[C@@H](Cc1ccccc1)C(=O)O)C(C)C [Vif 25-39 (27AA28)] (H-VKAAMYVSGKARGWF-OH) | 4.5 | – | –
11 | Vif25-36 (peptide) | – | 50 | –
12 | Vif25-39 (peptide) | – | 0.6 | –
13 | Vif26-39 (peptide) | – | 80 | –
14 | Vif105-119 (peptide) | – | 0.1 | –
15 | Vif 25-39 (26A) (peptide) | – | 8 | –
16 | Vif 25-39 (26AAA28) (peptide) | – | 10 | –
17 | Vif 25-39 (27AA28) (peptide) | – | 4.5 | –
18 | B1 | – | 60 | –
19 | B2 | – | 10 | –
20 | B3 | – | 1 | –
21 | B4 | – | 8 | –
22 | B5 | – | – | IC50 of inhibition of ssDNA deamination by purified A3G [2]: 0.1 µM
